In the library only some 2.3% were active in any assay of this set; here they are far more common.
MsrA act: bovine methionine sulfoxide reductase A activation | purified bovine MsrA, absorbance read-out | activation, % at 10.6 µM | 0.3% of 360,000 active; in the data active means activation above about 7.5%
MsrA inh: inhibitors of bovine MsrA; 0.75% of 360,000 active; purified bovine MsrA, absorbance read-out; inhibition, % at 15.5 µM; in the data active means inhibition above about 4.5%
MC4R barr agon: activates human MC4R beta-arrestin recruitment | 0.98% of 360,000 active | AID 540308 | P32245 | activation, % at 8.9 µM | U2OS MC4R beta-arrestin complementation, luminescence; percent of melanotan II response, DMSO zero;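 active means activation above a per-plate cutoff, the mean activation of sample wells on that plate plus 3 SD, cut at about 8% in these data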
Target sequence (P32245 whole entry, looked up): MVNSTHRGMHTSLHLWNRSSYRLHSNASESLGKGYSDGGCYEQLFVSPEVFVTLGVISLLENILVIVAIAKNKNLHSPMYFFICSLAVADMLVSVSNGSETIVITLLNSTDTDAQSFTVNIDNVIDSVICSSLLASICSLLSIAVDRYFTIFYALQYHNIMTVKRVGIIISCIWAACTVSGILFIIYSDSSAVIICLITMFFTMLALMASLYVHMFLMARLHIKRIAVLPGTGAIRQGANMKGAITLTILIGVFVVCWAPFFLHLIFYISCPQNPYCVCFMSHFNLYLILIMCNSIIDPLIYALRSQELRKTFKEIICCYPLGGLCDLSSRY
MC4R antagonist: human MC4R antagonism in cAMP assay. MC4R-expressing cells, MTII-stimulated cAMP, LANCE TR-FRET. inhibition, % at 6.5 µM. AID 540295. 0.48% of 360,000 active;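 active means inhibition above its plate's cutoff, the mean of tested wells on that plate plus 3 SD, cut at about 29% in these data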
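material = U2OS cells stably expressing human melanocortin 4 receptor (MC4R) | also added = Melanotan II challenge | dosing = single nominal compound dose of 6.5 µM | detection = TR-FRET with Eu-cAMP and labeled anti-cAMP, 671 nm | replication = singlicate | timing = compound 30 min, challenge 1 h, detection 1 h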
MC4R barr conf: human MC4R beta-arrestin agonism confirmation. 31% of 2,400 active. AID 602192. U2OS MC4R beta-arrestin recruitment, luminescence; scaled DMSO 0%, Melanotan II 100%. activation, % at 8.9 µM. shares compounds with MC4R barr agon;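 active means mean activation across replicates above the hit cutoff set in the earlier primary screen, cut at about 8% in these data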
MOR DOR agonist: activates mu-delta opioid heterodimer, MC4R agonist counter-screen; shares compounds with MC4R barr agon; U2OS PathHunter beta-arrestin, beta-gal luminescence; percent of deltorphin B response, DMSO zero; activation, % at 9.2 µM; 5.8% of 2,400 active; AID 602194;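 active means mean activation across replicates exceeds the hit threshold derived in the earlier primary screen, cut at about 18% in these data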
Numbers stand for hits; n = inactive; x = no result given.

SMILES	MsrA act	MsrA inh	MC4R barr agon	MC4R antagonist	MC4R barr conf	MOR DOR agonist
Cc1nnc(SCC(=O)NCc2ccc3c(c2)OCO3)s1	n	n	n	n	x	x
O=C(CCn1cnc2ccccc2c1=O)Nc1nc(-c2ccc(Br)cc2)cs1	n	n	10.8	n	n	35.0
COc1ccc(CNC(=O)COC(=O)c2ccc(S(=O)(=O)N3CCCCC3)cc2)cc1	n	n	n	n	x	x
Cc1oc2cc3oc(=O)c(CCC(=O)N(C)CC(=O)O)c(C)c3cc2c1C	n	n	n	n	x	x
C=CCn1c(=S)[nH]c2cc(C(=O)Nc3ccc(OC)c(OC)c3)ccc2c1=O	n	n	10.1	n	n	n
COc1ccc(Nc2nc3cc(-c4sccc4C)sc3c(=O)n2C)cc1OC	n	n	n	n	x	x
O=C(O)c1cc(NC(=O)c2ccc(Cl)c([N+](=O)[O-])c2)cc(C(=O)O)c1	n	n	n	n	x	x
CCOC(=O)Cc1csc(NC(=O)CCCCCN2C(=O)c3cccc4cccc(c34)C2=O)n1	n	n	n	n	x	x
C=CCN1C(=O)C(Cc2ccc(OC)cc2)S/C1=N/N=C/c1ccco1 (stereo unspecified)	n	n	n	n	x	x
CC(=O)N(C)C(c1ccc(N(C)C)cc1)c1nnnn1-c1c(C)cccc1C (stereo unspecified)	n	n	n	n	x	x
CSCCC(NC(=O)c1ccccc1Br)C(=O)N1CCN(C/C=C/c2ccccc2)CC1 (stereo unspecified)	n	n	n	n	x	x
CC(C)c1ccc(S(=O)(=O)Nc2ccc(-n3cnnn3)cc2)cc1	n	n	n	n	x	x
CCCSc1nnc(CSc2nc3ccccc3s2)n1-c1ccccc1	n	n	n	n	x	x
COc1ccc(-c2ccc(SCC(=O)Nc3nccs3)nn2)cc1OC	n	n	11	n	n	n
CCOc1ccc(-n2cnnn2)cc1S(=O)(=O)NCc1ccccc1	n	n	16	n	n	n
Cc1ccc(SCC(=O)Nc2ccc(-c3nnc(-c4ccco4)o3)cc2)cc1	n	n	18.3	n	9.1	n
COc1ccc(NC(=O)c2c(F)cccc2Cl)cc1S(=O)(=O)N1CCOCC1	n	n	n	n	x	x
Cc1cc(NC(=O)COc2ccc3oc4ccccc4c3c2)no1	n	n	10	n	n	n
Cc1cc(C(=O)N/N=C/c2cc(Br)ccc2OC(=O)c2ccccc2)n[nH]1	n	n	16.6	n	n	n
O=C(Nc1cnn(Cc2ccc(F)cc2)c1)c1cnn2c(C(F)F)cc(-c3ccccc3)nc12	n	n	n	n	x	x
O=C(c1ccccc1)N1N=C(c2ccccc2)CC1c1ccccc1O (stereo unspecified)	n	n	17	n	11	n
O=C(O)c1ccccc1C(=O)Nc1nccs1	n	n	n	n	x	x
O=C(Cn1nnc(-c2ccccc2Cl)n1)N/N=C/c1ccc(-c2cccc(Cl)c2)o1	n	n	11.3	n	8.9	n
CCN(CC(=O)Nc1ccc(NC(C)=O)cc1)C(=O)C1CCN(C(=O)c2ccccc2C)CC1	n	n	n	n	x	x
CCOC(=O)C1=C(c2ccccc2)NC(N)=NC1c1ccc(OCc2ccc(Cl)cc2)c(OC)c1 (stereo unspecified)	n	n	12	n	11	n
SMILES	MsrA act	MsrA inh	MC4R barr agon	MC4R antagonist	MC4R barr conf	MOR DOR agonist
COc1cccc(/C=N/Nc2ccc(Cl)nn2)c1OC	n	n	n	n	x	x
COc1ccc(/C=N/NC(=S)Nc2cc(C(F)(F)F)ccc2Cl)cc1	n	n	24.4	n	n	n
COc1cccc(-c2sc3ccccc3c2-c2ccc(OCCN(C)C)cc2)c1	n	n	29	n	56	n
CCCCCCCCn1c2c(c(=N)c3ccccc31)CCC2	n	n	n	n	x	x
Cc1cccc(NS(=O)(=O)c2ccc(C)c(C(=O)OCC(=O)Nc3cc(C)on3)c2)c1	n	n	n	n	x	x
CCN(C(=O)CSc1nnc(-c2ccc(F)cc2)n1C)C1CCS(=O)(=O)C1 (stereo unspecified)	n	n	n	n	x	x
CC1Oc2ccccc2N(CC(=O)N2CCCc3ccccc32)C1=O (stereo unspecified)	n	n	n	n	x	x
Cc1ccc(Sc2ccc(NC(=O)CCl)cc2)cc1C	n	n	19.2	n	17.3	n
OCCNc1ncnc2c1ncn2[C@H]1CN(C2CCCC2)C[C@@H](CO)O1	n	n	n	n	x	x
Cc1cccc2sc(NC(=O)C3CCCN(S(=O)(=O)c4cccc5nonc45)C3)nc12 (stereo unspecified)	n	n	9.9	n	n	n
CCOc1ccc(-c2nnc3n2N=C(c2ccc(OC)cc2)CS3)cc1	n	n	12	n	n	n
Cc1ccc(C(=O)N/N=C\c2cc3c(cc2Br)OCO3)s1	n	n	12	n	10	n
Cc1cc(NC(=O)CN2C(=O)S/C(=C\c3ccccc3)C2=O)no1	n	n	26	n	n	n
CCSc1nnc(NC(=O)c2cccc3ccccc23)s1	n	n	14	n	n	n
Cc1cccc(N(NC(=O)C(C)(C)O)C(=O)c2ccccc2)c1	n	n	n	n	x	x
O=C(NC(=O)C(F)(F)F)Nc1ccc(S(=O)(=O)Nc2nccs2)cc1	n	n	n	n	x	x
COC(=O)c1c(NC(=O)Nc2ccc(Cl)cc2)sc(C)c1C	n	n	10	n	n	n
COc1ccc(C(=O)N/C(=C/c2ccco2)C(=O)N2CCCCCC2)cc1	n	n	n	n	x	x
COc1ccccc1N/C=C(\C#N)c1nc2ccccc2[nH]1	n	n	11	n	n	n
CN1C(=O)/C(=C/c2ccc(OCc3ccccc3F)cc2)NC1=S	n	n	20	n	n	n
COc1cccc(-c2cc(-c3cccnc3)nc(N)c2C#N)c1	n	n	n	n	x	x
COc1ccc(N2CCN(C(=O)COC(=O)c3ccc(CSC)o3)CC2)cc1	n	n	n	n	x	x
COc1ccc(CNC(=O)Nc2nc(C(N)Cc3ccc(C(F)(F)F)cc3)cs2)cc1 (stereo unspecified)	n	n	15.9	n	17.4	n
Nc1cc(C(=O)OCC(=O)NCCC2=CCCCC2)ccc1Cl	n	n	n	n	x	x
CCOC(=O)CNC(=O)c1cc(-c2ccccn2)nc2c(C)c(Cl)ccc12	n	n	30	n	n	n
SMILES	MsrA act	MsrA inh	MC4R barr agon	MC4R antagonist	MC4R barr conf	MOR DOR agonist
CCCOc1ccc(CN(C)c2ncnc(N)n2)cc1	n	n	n	n	x	x
COc1ccc(-n2c(CNC(=O)COc3ccc(Cl)cc3)n[nH]c2=S)cc1	n	n	n	n	x	x
CCCCCCCCCn1c2c(c(=N)c3c1CCC3)CCCC2	n	x	13.4	n	n	n
CS(=O)(=O)N1CCC(C(=O)Nc2cccc(C(F)(F)F)c2)CC1	n	n	n	n	x	x
O=C(CCl)N1c2ccccc2Sc2c1ccc1ccccc21	n	n	n	n	x	x
Cc1ccc(C(C)C)c(OCc2nn(CC(=O)c3ccc(Cl)cc3)c3[n+]2CCCCC3)c1	n	n	40	n	19	34
COc1cc(CN2CCC(C(=O)NC(C)(C)C)CC2)ccc1OCc1ccccc1	n	n	n	n	x	x
